Laboratory results taken from PubChem BioAssay AID493228 (Broad Institute, 2011).
Values joined by “and” are separate entries in the source; they are usually repeats but may differ in a detail not shown here. Equal entries are not always repeated. Results filed as inconclusive are left out. Active and inactive are the calls of the source.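 Rule for the calls: active = fitted dose curve passes 500% activation at or below the top valid tested dose; inconclusive = no clear call, values can overlap the other calls; inactive = the rest, opposite-direction activity included.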

Columns and labels:
[1] = tested on: U2OS HRE-luciferase reporter, iron medium, luminescence; assay: HIF reporter activators, metal chelation test – cell-based, iron medium, luminescence, U2OS, dry powder, mechanism study for HIF activator project, dose response (AID 493228)
In short: (§1)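 Material: human U2OS cells stably carrying 3×HRE-luciferase reporter; buffer or medium: medium supplemented with ferric nitrate, 50 µM final; schedule: cells plated 24 h before dosing, compound exposure 24 h at 37 °C; detection: Steady-Glo luminescence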

[2] = as above; conditions: U2OS HRE-luciferase reporter, iron medium, luminescence; at 38 µM (top of the series)
In short: as §1

Structure (SMILES)	AC50 [1]	activation [2]
CC(Nc1nc(-c2ccccn2)nnc1-c1ccccc1)c1ccccc1 (stereo not given)	23.2 µM	–
O=C(c1cc(-c2ccccc2)on1)N1CCN(c2ccncc2)CC1	–	-9.52% (inactive)
c1ccc(-c2nnc(Nc3nc(-c4ccccn4)nnc3-c3ccccc3)s2)cc1	–	67% (inactive)
c1ccc(-c2nnc(-c3ccccn3)nc2NCc2cccnc2)cc1	–	402% (inactive)
O=C(Nc1ncc2ccccc2n1)c1cc(-c2ccccc2)on1	–	196% (inactive)
O=C(NCc1ccccc1)c1cc(-c2ccccc2)on1	–	65.7% (inactive)
CC(C)(C)OC(=O)N1CCN(Cc2ccc(O)c3ncccc23)CC1	–	10.8% (inactive)
Clc1cccc(CNc2nc(-c3ccccn3)nnc2-c2ccccc2)c1	17.9 µM	–
c1ccc(-c2nnc(-c3ccccn3)nc2Nc2cnc3ccccc3n2)cc1	–	299% (inactive)
c1ccc(-c2nnc(-c3ccccn3)nc2NCCCN2CCOCC2)cc1	–	168% (inactive)
N#CC1(c2ccccc2)CCN(Cc2ccc(O)c3ncccc23)CC1	–	10.5% (inactive)
Oc1ccc(CN2CCC3CCCCC3C2)c2cccnc12 (stereo not given)	–	-92.3% (inactive)
Oc1ccc(CNC2CCc3ccccc32)c2cccnc12 (stereo not given)	–	-90.3% (inactive)
CC1CN(Cc2ccc(O)c3ncccc23)CC(C)O1 (stereo not given)	–	-85.2% (inactive)
O=C(NC1CCc2ccccc2C1)c1cc(-c2ccccc2)on1 (stereo not given)	–	2.06% (inactive)
O=C(Nc1nnc(-c2ccccc2)s1)c1cc(-c2ccccc2)on1	–	-5.78% (inactive)
c1ccc(-c2nnc(-c3ccccn3)nc2NCc2ccccn2)cc1	27.7 µM	–
c1ccc(CNc2nc(-c3ccccn3)nnc2-c2ccccc2)cc1	17 µM	–
c1ccc(-c2nnc(-c3ccccn3)nc2NCCN2CCOCC2)cc1	31.7 µM	–
Cc1cccc(Nc2nc(-c3ccccn3)nnc2-c2ccccc2)n1	–	306% (inactive)
CN(C)c1nc(-c2ccccn2)nnc1-c1ccccc1	–	80.9% (inactive)
C=CCNc1nc(-c2ccccn2)nnc1-c1ccccc1	–	288% (inactive)
c1ccc(-c2cccc(CNc3nc(-c4ccccn4)nnc3-c3ccccc3)c2)cc1	–	113% (inactive)
O=C(c1cc(-c2ccccc2)on1)N1CCC(N2CCOCC2)CC1	–	9.93% (inactive)
c1ccc(-c2csc(Nc3nc(-c4ccccn4)nnc3-c3ccccc3)n2)cc1	–	73.9% (inactive)
O=C(NCCN1CCOCC1)c1cc(-c2ccccc2)on1	12.4 µM	–
CC(C)(C)c1ccc(CNc2nc(-c3ccccn3)nnc2-c2ccccc2)cc1	–	246% (inactive)

Structure (SMILES)	AC50 [1]	activation [2]
O=C(Nc1cn2ccccc2n1)c1cc(-c2ccccc2)on1	–	36% (inactive)
CCCCNC(=O)c1cc(-c2ccccc2)on1	7.93 µM	–
c1ccc(-c2nnc(-c3ccccn3)nc2N2CCC(N3CCOCC3)CC2)cc1	36 µM	–
O=C(NC1Cc2ccccc2C1)c1cc(-c2ccccc2)on1	–	175% (inactive)
Cc1cccc(NC(=O)c2cc(-c3ccccc3)on2)n1	–	47.5% (inactive)
O=C(NCCCCO)c1cc(-c2ccccc2)on1	2.72 µM	–
Cc1ccc(NC(=O)c2cc(-c3ccccc3)on2)cn1	–	-1.64% (inactive)
C[C@@H](Nc1nc(-c2ccccn2)nnc1-c1ccccc1)c1ccccc1	20.7 µM	–
COc1ccccc1N1CCN(Cc2ccc(O)c3ncccc23)CC1	–	-77.4% (inactive)
Cc1ccccc1CNc1nc(-c2ccccn2)nnc1-c1ccccc1	25 µM	–
Oc1ccc(CNC2Cc3ccccc3C2)c2cccnc12	–	-87.7% (inactive)
Cn1c(-c2ccccc2)cnc1NC(=O)c1cc(-c2ccccc2)on1	–	23.2% (inactive)
c1ccc(CCNc2nc(-c3ccccn3)nnc2-c2ccccc2)cc1	20.9 µM	–
Cc1cccc(CNc2nc(-c3ccccn3)nnc2-c2ccccc2)c1	17.3 µM	–
c1ccc(-c2nnc(-c3ccccn3)nc2NCC2CC2)cc1	–	392% (inactive)
COc1ccc(CNc2nc(-c3ccccn3)nnc2-c2ccccc2)cc1	14.3 µM	–
c1ccc(-c2nnc(-c3ccccn3)nc2Nc2nc3ccccc3s2)cc1	–	-17.3% (inactive)
O=C(c1cc(-c2ccccc2)on1)N1CCC(N2CCCC2)CC1	–	0.413% (inactive)
c1ccc(-c2cnc(Nc3nc(-c4ccccn4)nnc3-c3ccccc3)s2)cc1	–	-26.9% (inactive)
O=C(Nc1ccc2ccccc2n1)c1cc(-c2ccccc2)on1	–	10.3% (inactive)
c1ccc(-c2ccc(CNc3nc(-c4ccccn4)nnc3-c3ccccc3)cc2)cc1	9.24 µM	–
Cn1c(NC(=O)c2cc(-c3ccccc3)on2)nc2ccccc21	–	4.17% (inactive)
CN1CCN(c2nc(-c3ccccn3)nnc2-c2ccccc2)CC1	–	315% (inactive)
CC(C)(C)CCNc1nc(-c2ccccn2)nnc1-c1ccccc1	17 µM and 16.2 µM	–
O=C(Nc1ncc(-c2ccccc2)o1)c1cc(-c2ccccc2)on1	–	22.7% (inactive)
c1ccc(-c2nnc(-c3ccccn3)nc2NCC2CCOCC2)cc1	–	226% (inactive)
CN1CCN(C(=O)c2cc(-c3ccccc3)on2)CC1	–	4.95% (inactive)

Structure (SMILES)	AC50 [1]	activation [2]
c1ccc(-c2nnc(-c3ccccn3)nc2NCCc2ccccn2)cc1	–	460% (inactive)
O=C(NCC1CC1)c1cc(-c2ccccc2)on1	7.37 µM	–
c1ccc(-c2nnc(-c3ccccn3)nc2N2CCC(c3ccccc3)C2)cc1 (stereo not given)	–	313% (inactive)
OCCCNc1nc(-c2ccccn2)nnc1-c1ccccc1	–	310% (inactive)
C[C@@H](Nc1nc(-c2ccccn2)nnc1-c1ccccc1)C1CCCCC1	–	419% (inactive)
OCC1CCN(Cc2ccc(O)c3ncccc23)CC1	–	-91.5% (inactive)
COc1cccc(CNc2nc(-c3ccccn3)nnc2-c2ccccc2)c1	22.8 µM	–
c1ccc(-c2nnc(-c3ccccn3)nc2N2CCC(C3CCCCC3)C2)cc1 (stereo not given)	–	17.7% (inactive)
C[C@H](Nc1nc(-c2ccccn2)nnc1-c1ccccc1)C1CCCCC1	18.9 µM	–
Cn1c(-c2ccccc2)cnc1Nc1nc(-c2ccccn2)nnc1-c1ccccc1	–	-7.02% (inactive)
c1ccc(-c2nnc(-c3ccccn3)nc2NCC2CCCCC2)cc1	18.2 µM	–
CN(C)CCNC(=O)c1cc(-c2ccccc2)on1	–	36.8% (inactive)
O=C(NCCCN1CCOCC1)c1cc(-c2ccccc2)on1	12 µM	–
O=C(NCCCn1ccnc1)c1cc(-c2ccccc2)on1	6.23 µM	–
Cc1ccc(Nc2nc(-c3ccccn3)nnc2-c2ccccc2)cn1	–	473% (inactive)
O=C(NCCN1CCCCC1)c1cc(-c2ccccc2)on1	–	64.1% (inactive)
Oc1ccc(CN2CCc3ccccc3C2)c2cccnc12	–	-88.2% (inactive) and -90.7% (inactive)
O=C(Nc1nc2ccccc2s1)c1cc(-c2ccccc2)on1	–	22.7% (inactive)
Cc1ccc(CNC(=O)c2cc(-c3ccccc3)on2)cc1	–	13.2% (inactive)
O=C(NCCCO)c1cc(-c2ccccc2)on1	7.47 µM	–
O=C(Nc1nc(-c2ccccc2)cs1)c1cc(-c2ccccc2)on1	–	-5.37% (inactive)
Cc1ccc(CNc2nc(-c3ccccn3)nnc2-c2ccccc2)cc1C	13.6 µM	–
O=C(Nc1cnc2ccccc2c1)c1cc(-c2ccccc2)on1	–	26% (inactive)
Oc1ccc(CN2CCC(Cc3ccccc3)CC2)c2cccnc12	–	27% (inactive)
CC(C)(C)CCNC(=O)c1cc(-c2ccccc2)on1	23.1 µM	–
Cc1ccccc1CNC(=O)c1cc(-c2ccccc2)on1	–	40.9% (inactive)
